≈ marks a conversion by molar mass, not a printed value.
Assays:
[1] = tested on: Mycobacterium tuberculosis; assay: Growth inhibition of Mycobacterium bovis BCG ATCC 35743 at active stage measured after 8 days by nitrate reductase dye based two fold dilution method; type: functional; conditions: BCG str. ATCC 35743, 192 h
Outline: (§1)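 M. bovis BCG was grown in Dubos medium and assayed in Mycobacterium pheli minimal medium (pH 6.6), with compounds from DMSO stocks. Incubation lasted 8 days for active and 12 days for dormant cultures. Viability was read by nitrate reductase at 540 nm against cell-free blanks, with vehicle set as 100% growth. Primary screen was at 30, 10 and 3 µg/ml, in triplicate, mean ± SD. MIC was taken from dose-response curves.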

[2] = tested on: Mycobacterium tuberculosis; assay: Growth inhibition of Mycobacterium tuberculosis H37Ra ATCC 25177 at dormant stage measured after 12 days by XTT dye based two fold dilution method; type: functional; conditions: H37Ra ATCC 25177, 288 h
Outline: (§2)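 MTB H37Ra was grown in Dubos medium, then exposed in Mycobacterium pheli minimal medium (pH 6.6) to compounds dissolved in DMSO. The assay ended on day 8 (active) or day 12 (dormant). Viable cells were measured by XTT reduction menadione assay at 470 nm, blank-corrected, relative to vehicle control. Triplicates were expressed as mean ± SD. MIC came from dose-response curves.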

[3] = tested on: Mycobacterium tuberculosis; assay: Growth inhibition of Mycobacterium bovis BCG ATCC 35743 at dormant stage measured after 12 days by nitrate reductase dye based two fold dilution method; type: functional; conditions: BCG str. ATCC 35743, 288 h; outline: as §1
[4] = tested on: Mycobacterium tuberculosis; assay: Growth inhibition of Mycobacterium tuberculosis H37Ra ATCC 25177 at active stage measured after 8 days by XTT dye based two fold dilution method; type: functional; conditions: H37Ra ATCC 25177, 192 h; outline: as §2
[5] = Selectivity index, ratio of GI50 for HUVEC to MIC for Mycobacterium tuberculosis H37Ra ATCC 25177 at dormant stage
[6] = Selectivity index, ratio of GI50 for HUVEC to MIC for Mycobacterium bovis BCG ATCC 35743 at dormant stage; conditions: pooled result: one value given for 6 cell lines, strains, targets or settings
Outline: (§3)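 SI is the cell-line GI50 divided by the dormant-stage mycobacterial MIC. […] THP-1 macrophages were PMA-differentiated for 24 h.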

[7] = Selectivity index, ratio of GI50 for human THP1 cells to MIC for Mycobacterium tuberculosis H37Ra ATCC 25177 at dormant stage; type: toxicity, cell-based, THP-1; conditions: read-out: Selectivity Index; outline: as §3
[8] = Selectivity index, ratio of GI50 for […]-differentiated human THP1 cells to MIC for Mycobacterium tuberculosis H37Ra ATCC 25177 at dormant stage; type: toxicity, cell-based, THP-1; conditions: read-out: Selectivity Index; outline: as §3
[9] = Selectivity index, ratio of GI50 for human A549 cells to MIC for Mycobacterium tuberculosis H37Ra ATCC 25177 at dormant stage; type: toxicity, cell-based; conditions: read-out: Selectivity Index; outline: as §3
[10] = Selectivity index, ratio of GI50 for human PANC1 cells to MIC for Mycobacterium tuberculosis H37Ra ATCC 25177 at dormant stage; type: toxicity, cell-based, PANC-1; conditions: read-out: Selectivity Index; outline: as §3
[11] = Selectivity index, ratio of GI50 for human HeLa cells to MIC for Mycobacterium tuberculosis H37Ra ATCC 25177 at dormant stage; type: toxicity, cell-based; conditions: read-out: Selectivity Index; outline: as §3
[12] = Cytotoxicity against primary HUVEC measured after 48 hrs by MTT assay; type: toxicity, cell-based; conditions: human
[13] = Cytotoxicity against human THP1 cells measured after 48 hrs by MTT assay; type: toxicity, cell-based, THP-1
Outline: (§4)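 MTT assay with 48 h compound exposure. THP-1 macrophages made by 24 h PMA treatment. Each concentration tested in triplicate in one experiment. % cytotoxicity = (control−test)/(control−blank)×100, with control = cells + DMSO and blank = medium without cells. IC50 from % survival versus concentration plots.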

[14] = Cytotoxicity against […]-differentiated human THP1 cells measured after 48 hrs by MTT assay; type: toxicity, cell-based, THP-1; outline: as §4
[15] = Cytotoxicity against human A549 cells measured after 48 hrs by MTT assay; type: toxicity, cell-based
[16] = Cytotoxicity against human PANC1 cells measured after 48 hrs by MTT assay; type: toxicity, cell-based, PANC-1
[17] = Cytotoxicity against human HeLa cells measured after 48 hrs by MTT assay; type: toxicity, cell-based

Structure (SMILES)	IC90 [1] [µg/mL]	IC50 [2] [µg/mL]	IC90 [2] [µg/mL]	IC50 [3] [µg/mL]	IC90 [3] [µg/mL]	IC50 [4] [µg/mL]	IC90 [4] [µg/mL]	Selectivity Index [5]	Selectivity Index [6]	selectivity ratio [7]	selectivity ratio [8]	selectivity ratio [9]	selectivity ratio [10]	selectivity ratio [11]	GI50 at 48 h [12] [µg/mL]	GI50 at 48 h [13] [µg/mL]	GI50 at 48 h [14] [µg/mL]	GI50 at 48 h [15] [µg/mL]	GI50 at 48 h [16] [µg/mL]	GI50 at 48 h [17] [µg/mL]
CO[C@H]1/C=C/O[C@@]2(C)Oc3c(C)c(O)c4c(O)c(c(/C=N/N5CCN(C)CC5)c(O)c4c3C2=O)NC(=O)/C(C)=C\C=C\[C@H](C)[C@H](O)[C@@H](C)[C@@H](O)[C@@H](C)[C@H](OC(C)=O)[C@@H]1C [RIFAMPIN]	0.0151 (≈ 0.0183 µM)	0.0019 (≈ 0.00231 µM)	0.02 (≈ 0.0243 µM)	0.0043 (≈ 0.00523 µM)	0.0173 (≈ 0.021 µM)	0.0021 (≈ 0.00255 µM)	0.028 (≈ 0.034 µM)	2500	2500	2500	2500	2500	2500	2500	–	–	–	–	–	–
CC(=O)O[C@H]1C(=O)[C@@]2(C)[C@H]([C@H](OC(=O)c3ccccc3)[C@]3(O)C[C@H](OC(=O)[C@H](O)[C@@H](NC(=O)c4ccccc4)c4ccccc4)C(C)=C1C3(C)C)[C@]1(OC(C)=O)CO[C@@H]1C[C@@H]2O [PACLITAXEL]	–	–	–	–	–	–	–	–	–	–	–	–	–	–	> 10	5.7 (≈ 6.68 µM)	> 100	0.04 (≈ 0.0468 µM)	5.8 (≈ 6.79 µM)	0.08 (≈ 0.0937 µM)

Source: ChEMBL document CHEMBL3877264, “Quinolidene-rhodanine conjugates: Facile synthesis and biological evaluation” (Eur J Med Chem, 2017)
